Drawing on ChEMBL document CHEMBL3272048, “Syntheses and uncoupling activities of alkyl dithiocarbazates and alkyl pyridinecarbonyldithiocarbazates” (J Med Chem, 1978), this text covers Activity for 35 compounds.

Active and inactive are the calls of the source. No cut-off for these calls is given here.

Experiment [1] in a line: Uncoupling of electron transport protein complex in alkyl pyridine carbonyldithiocarbazates-stimulated rat liver mitochondria assessed as concentration required to 100% uncoupling. In a few lines: (§1)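 Rat liver mitochondria were isolated by the Hogeboom method, with protein measured by Biuret. Protein varied by footnote, 1.33–2.12 mg/3.3 mL. Mitochondria in state 4 were kept in pH 7.2 medium (200 mM sucrose, 10 mM phosphate, 2 mM MgCl₂, 1 mM EDTA, 10 mM succinate, 1 μg rotenone). They were titrated with compound in Me₂SO, and O₂ uptake was read by Galvani electrode. The minimum concentration giving maximal respiration release was taken; values are means of ≥3 runs.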

Experiment [2] is filed under the species Rattus norvegicus. Nature of the experiment: Respiration rate of electron transport protein complex in rat liver mitochondria […] assessed as oxygen consumption at 2 uM in presence of ascorbate and TMPD. In a few lines: (§2)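 Rat liver mitochondria at 3.0 mg protein in pH 7.4 medium (200 mM sucrose, 10 mM potassium phosphate, 2 mM MgCl₂, 1 mM EDTA), 25 °C. Substrate was 10 mM ascorbate plus 200 μM TMPD, with 2 μg rotenone. State 4 respiration was read as oxygen uptake on a Clark-type electrode.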

The species named for experiment [3] is Rattus norvegicus. Nature of the experiment: Respiration rate of electron transport protein complex in rat liver mitochondria […] assessed as oxygen consumption at 2 uM in presence of glutamate and malate. In a few lines:
(§3)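 Oxygen uptake by rat liver mitochondria (3.0 mg protein) was measured with a Clark-type electrode at 25 °C. Medium at pH 7.4 held 200 mM sucrose, 10 mM potassium phosphate, 2 mM MgCl₂ and 1 mM EDTA. Substrate was 10 mM glutamate plus 10 mM malate.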

The species entered for experiment [4] is Rattus norvegicus. In words: Respiration rate of electron transport protein complex in rat liver mitochondria […] assessed as oxygen consumption at 1 uM in presence of glutamate and malate. In a few lines: as §3
For experiment [5], the species on record is Rattus norvegicus. Nature of the experiment: Respiration rate of electron transport protein complex in rat liver mitochondria […] assessed as oxygen consumption at 1 uM in presence of ascorbate and TMPD. In outline:
as §2

The species entered for experiment [6] is Rattus norvegicus. In words: Respiration rate of electron transport protein complex in rat liver mitochondria […] assessed as oxygen consumption at 1 uM in presence of succinate. In a few lines:
(§4)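 State 4 respiration of rat liver mitochondria (3.0 mg protein, 25 °C) was followed with a Clark-type electrode. Medium was pH 7.4 with 200 mM sucrose, 10 mM potassium phosphate, 2 mM MgCl₂ and 1 mM EDTA. Substrate was 10 mM succinate with 1 μg rotenone.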

Experiment [7] is filed under the species Rattus norvegicus. Nature of the experiment: Respiration rate of electron transport protein complex in rat liver mitochondria […] assessed as oxygen consumption at 5 uM in presence of ascorbate and TMPD. In outline: as §2
Experiment [8] is described as follows: Uncoupling of electron transport protein complex in alkyl pyridine carbonyldithiocarbazates-stimulated rat liver mitochondria up to 100 uM. In a few lines:
as §1

Experiment [9] can be described thus: Uncoupling of electron transport protein complex in alkyl pyridine carbonyldithiocarbazates-stimulated rat liver mitochondria up to 500 uM. In a few lines:
as §1

Experiment [10] is filed under the species Rattus norvegicus. In words: Respiration rate of electron transport protein complex in rat liver mitochondria […] assessed as oxygen consumption at 2 uM in presence of succinate. In a few lines:
as §4

The species named for experiment [11] is Rattus norvegicus. In words: Respiration rate of electron transport protein complex in rat liver mitochondria […] assessed as oxygen consumption at 5 uM in presence of glutamate and malate. In outline:
as §3

Experiment [12] is filed under the species Rattus norvegicus. In words: Respiration rate of electron transport protein complex in rat liver mitochondria […] assessed as oxygen consumption at 6 uM in presence of ascorbate and TMPD. In a few lines:
as §2

For `CCCCSC(=S)NNC(=O)c1cccnc1`, the Activity in [1] was determined as 360 µM.
Take `CCCCCCCCCSC(=S)NNC(=O)c1ccncc1`: the Activity is 222 min⁻¹ in [2]; 278 min⁻¹ in experiment [3]; 178 min⁻¹ in [4]; 0.86 µM in experiment [1]; 214 min⁻¹ in experiment [5]; 361 min⁻¹ in experiment [6]. Further, the Activity in [7] is 250 min⁻¹.
For `CCCCSC(=S)NNC(=O)c1ccncc1`, in experiment [1], the Activity came out at 62.5 µM.
The same measure, in the same setting: in the case of `CCCCCCCSC(=S)NNC(=O)c1ccncc1` it was 1.95 µM; in that of `CSC(=S)NNC(=O)c1cccnc1`, 2160 µM; in that of `CCCCCSC(=S)NNC(=O)c1cccnc1`, 105 µM.
Still for that read-out and setting: in the case of `CCCCCCSC(=S)NNC(=O)c1ccccn1` it was 50 µM.
Same read-out and setting: the value for `CCCCCSC(=S)NNC(=O)c1ccncc1` was 17.5 µM; that for `CCCCCCSC(=S)NNC(=O)c1cccnc1` was 89 µM.
Take `CCCCCCSC(=S)N(C)NC(=O)c1ccccn1`: the outcome in experiment [8] was inactive.
Consider `CSC(=S)NNC(=O)c1ccncc1`, for which, in experiment [1], the Activity was found to be 1900 µM.
On the same count and under the same terms, the value for `CCCCCCCCSC(=S)NNC(=O)c1ccccn1` was 3.7 µM; that for `CCCSC(=S)NNC(=O)c1ccncc1` was 109 µM.
Take `CCCCCSC(=S)N(C)NC(=O)c1ccccn1`: in [9], the outcome was inactive.
On to `CCCCCCCCCS/C(S)=N/NC(=O)c1ccccn1`, for which the Activity was found to be 111 min⁻¹ in [3]; 89 min⁻¹ in experiment [4]; 2.9 µM in [1]; 250 min⁻¹ in experiment [10]; 180 min⁻¹ in [11]; 220 min⁻¹ in experiment [5]. The figures for the Activity in experiment [6] and in [12] were 167 min⁻¹ and 248 min⁻¹, respectively.
Take `CCCCCCCCCSC(=S)NNC(=O)c1cccnc1`: the Activity came to 227 min⁻¹ in [2]; 178 min⁻¹ in experiment [3]; 125 min⁻¹ in experiment [4]; 1.1 µM in [1]; 300 min⁻¹ in experiment [10]; 263 min⁻¹ in experiment [11]. In addition, the Activity worked out at 208 min⁻¹ in experiment [5], 250 min⁻¹ in [6] and 236 min⁻¹ in experiment [7].
Take `CCSC(=S)NNC(=O)c1cccnc1`: the Activity in [1] was 1000 µM.
On the same count and under the same terms, in the case of `CCCCCCSC(=S)NNC(=O)c1ccncc1` it was 6.58 µM.
The same measure, in the same setting: the value for `CCCCCSC(=S)NNC(=O)c1ccccn1` was 90 µM; that for `CCCCCSC(=S)NN` was 900 µM.
Still for that read-out and setting: the value for `CCCCCCCSC(=S)NN` was 140 µM.
Regarding `CCCCCCCSC(=S)NNC(=O)c1cccnc1`, the Activity in experiment [1] was 14 µM.
Same read-out and setting: the value for `CSC(=S)NNC(=O)c1ccccn1` was 1870 µM; that for `CCCCCCCSC(=S)NNC(=O)c1ccccn1` was 4.7 µM; that for `CCSC(=S)NNC(=O)c1ccncc1` was 1200 µM.
Same read-out and setting: in the case of `CCCSC(=S)NNC(=O)c1ccccn1` it was 290 µM.
Same read-out and setting: the value for `CCCCCCCCSC(=S)NNC(=O)c1cccnc1` was 1.3 µM; that for `CCSC(=S)NNC(=O)c1ccccn1` was 1280 µM; that for `CCCSC(=S)NNC(=O)c1cccnc1` was 370 µM.
Take `CCCCCCCCSC(=S)N(C)NC(=O)c1ccccn1`: the result in [8] was inactive.
With `CCCCCCCCSC(=S)NNC(=O)c1ccncc1`, the Activity in [1] came to 0.84 µM.
For `CCCCCCCCCSC(=S)N(C)NC(=O)c1ccccn1`, the outcome in experiment [8] was inactive.
For `CCCCCCSC(=S)NN`, the Activity in experiment [1] was 350 µM.
As for `CCCCSC(=S)NNC(=O)c1ccccn1`, the Activity in experiment [1] came out at 240 µM.
`CCCCCCCSC(=S)N(C)NC(=O)c1ccccn1`: in experiment [8], the result was inactive.
